Measurements from ChEMBL document CHEMBL1153793, “New pyridone, thioxopyridine, pyrazolopyridine and pyridine derivatives that modulate inflammatory mediators in stimulated RAW 264.7 murine macrophage” (Eur J Med Chem, 2009).
The source made the active and inactive calls. The rule behind the calls is not given here.

What was measured:
RAW264.7 [1] = assay: Effect on inflammatory mediators in LPS-stimulated mouse RAW264.7 cells assessed as PGE2 accumulation at 20 uM after 24 hrs by ELISA; type: functional
Summary of the method: (§1)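 RAW 264.7 given 20 µM compound for 24 h, alone or together with LPS at 1 µg/ml. TNF-α and PGE2 in harvested supernatants quantified with commercial ELISA kits per manufacturer; four repeats, means reported.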

[2] = Hydroxyl radical scavenging activity assessed as trolox equivalents at 1 uM by ORAC assay; type: functional
Summary of the method: (§2)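 β-Phycoerythrin fluorescence decay followed kinetically for 2 h at 37 °C with 1 µM compound, against peroxyl and hydroxyl radicals. One ORAC unit = net protection given by 1.0 µM Trolox.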

RAW264.7 [3] = assay: Effect on inflammatory mediators in LPS-stimulated mouse RAW264.7 cells assessed as COX-2 accumulation at 20 uM after 24 hrs by dot immunoblotting; type: functional
Summary of the method: (§3)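 Cells treated 24 h with 20 µM compound, with or without LPS (1 µg/ml). 20 µg soluble lysate protein dot-blotted onto nitrocellulose and probed with rabbit anti-mouse COX-2 or 5-LO, HRP anti-rabbit secondary and OPD colour. Intensity normalised to β-actin dots; four repeats.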

RAW264.7 [4] = assay: Effect on inflammatory mediators in mouse RAW264.7 cells assessed as TNF-alpha accumulation at 20 uM after 24 hrs by ELISA; type: functional; summary of the method: as §1
RAW264.7 [5] = assay: Effect on inflammatory mediators in LPS-stimulated mouse RAW264.7 cells assessed as 5-LO accumulation at 20 uM after 24 hrs by dot immunoblotting; type: functional; summary of the method: as §3
RAW264.7 [6] = assay: Induction of phagocytosis in mouse RAW264.7 cells assessed as phagocytic activity against FITC-zymosan after 1 hr by fluorimetry; type: functional, cell-based
Summary of the method: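 Cells at 1×10^5/well in phenol red-free RPMI-1640 rested 24 h, then given compound for 1 h. FITC-zymosan added for a further 1 h; cells washed three times and lysed with Triton X-100. Fluorescence read at 485/530 nm and expressed relative to untreated cells (100%).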

[7] = Peroxyl radical scavenging activity assessed as trolox equivalents at 1 uM by ORAC assay; summary of the method: as §2
RAW264.7 [8] = assay: Effect on mouse RAW264.7 cell function assessed as FITC-LPS binding to macrophage after 15 mins by fluorimetry; type: functional, cell-based
Summary of the method: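 5×10^5 RAW 264.7 cells pre-incubated 15 min at 37 °C with compound in RPMI-1640 plus 10% FBS as the CD14/LBP source. FITC-LPS (200 ng/ml) then added for 1 h. After PBS wash, fluorescence read at ex 485/em 530 nm and median fluorescence intensity reported.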

[9] = Antioxidant activity assessed as superoxide radical scavenging activity; type: functional
Summary of the method: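 Non-cellular assay; superoxide generated by oxidation of 50 µM hypoxanthine with 12 mU xanthine oxidase. Scavenging followed as the rate of nitroblue tetrazolium reduction to formazan. SC50 taken from dose-dependent curves of serial dilutions; superoxide dismutase as standard inhibitor.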

RAW264.7 [10] = assay: Effect on inflammatory mediators in mouse RAW264.7 cells assessed as nitrite accumulation at 20 uM after 24 hrs by Griess assay; type: functional
Summary of the method: (§4)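 Cells in phenol red-free RPMI-1640 with 10% FBS treated 24 h with 20 µM compound, with or without LPS (1 µg/ml). Supernatant mixed 1:1 with Griess reagent for 10 min, A550 read against a sodium nitrite standard curve, then normalised to BCA protein.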

RAW264.7 [11] = assay: Effect on inflammatory mediators in LPS-stimulated mouse RAW264.7 cells assessed as TNF-alpha accumulation at 20 uM after 24 hrs by ELISA; type: functional; summary of the method: as §1
RAW264.7 [12] = assay: Effect on inflammatory mediators in mouse RAW264.7 cells assessed as COX-2 accumulation at 20 uM after 24 hrs by dot immunoblotting; type: functional; summary of the method: as §3
RAW264.7 [13] = assay: Effect on inflammatory mediators in mouse RAW264.7 cells assessed as 5-LO accumulation at 20 uM after 24 hrs by dot immunoblotting; type: functional; summary of the method: as §3
RAW264.7 [14] = assay: Effect on inflammatory mediators in LPS-stimulated mouse RAW264.7 cells assessed as nitrite accumulation at 20 uM after 24 hrs by Griess assay; type: functional; summary of the method: as §4
RAW264.7 [15] = assay: Effect on inflammatory mediators in mouse RAW264.7 cells assessed as PGE2 accumulation at 20 uM after 24 hrs by ELISA; type: functional; summary of the method: as §1
RAW264.7 [16] = assay: Cytotoxicity against mouse RAW264.7 cells assessed as cell viability after 24 hrs by MTT assay; type: cell-based; conditions: RAW264.7, 24 h, in the assay text read “MTT assay” for “ultra gel clot assay”
Summary of the method: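 RAW 264.7 macrophages (5×10^4 cells/well) exposed 24 h at 37 °C to a range of compound concentrations, then read by MTT reduction to formazan, solubilised in acidic isopropanol. Viability expressed as mean % of untreated cells (n = 4); 1000 U/ml M-CSF as positive control. IC50 derived.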

Structure (SMILES) | Activity (RAW264.7 [1]) [pg] | Activity [2] | Activity (RAW264.7 [3]) [%] | Activity (RAW264.7 [4]) [pg] | Activity (RAW264.7 [5]) [%] | Activity (RAW264.7 [6]) | Activity [7] | Activity (RAW264.7 [8]) | SC50 [9] [µg/mL] | Activity (RAW264.7 [10]) [nmol] | Activity (RAW264.7 [11]) [pg] | Activity (RAW264.7 [12]) [%] | Activity (RAW264.7 [13]) [%] | Activity (RAW264.7 [14]) [nmol] | Activity (RAW264.7 [15]) [pg] | IC50 (RAW264.7 [16]) [µM]
COc1ccc(-c2cc(-c3ccc4c(c3)CCCC4)nc(OCC(=O)NCc3ccccc3)c2C#N)cc1OC | 2018.96 | 2.31 | 73.3 | 116.8 | 77.4 | inactive | 3.56 | inactive | 19.9 | 26.65 | 854.16 | 23.7 | 18.9 | 155.25 | 53.1 | –
N#Cc1c(-c2c[nH]c3ccccc23)cc(-c2ccc3c(c2)CCCC3)[nH]c1=S | 3005.3 | 4.2 | 59.8 | 75.4 | 69.4 | – | 6.13 | – | 4.22 | 15.5 | 4925.35 | 28.1 | 23.8 | 480.05 | 49.82 | > 100
CC(C)c1ccc(-c2cc(-c3ccc4c(c3)CCCC4)nc3[nH]nc(N)c23)cc1 | 2974.23 | 2.28 | – | 105.6 | – | Active | 2.45 | Active | 21.9 | 5.62 | 1925.78 | – | – | 62.42 | 32.21 | > 50
COc1ccc(-c2cc(-c3ccc4c(c3)CCCC4)nc3[nH]nc(N)c23)cc1OC | 3415.23 | 5.85 | 63.7 | 94.88 | 81.8 | – | 1.92 | – | > 100 | 10.53 | 4185.85 | 15.7 | 24 | 145.67 | 28.6 | > 50
CC(C)c1ccc(-c2cc(-c3ccc4c(c3)CCCC4)nc(NCc3ccccc3)c2C#N)cc1 | 3222.55 | 1.01 | 97.3 | 1890.16 | 88.7 | – | 1.34 | inactive | 77.6 | 614.63 | 6325.08 | 53.2 | 29.8 | 922.5 | 48.3 | > 50
COc1ccc(-c2cc(-c3ccc4c(c3)CCCC4)[nH]c(=O)c2C#N)cc1OC | 3120.45 | 0.54 | 76.3 | 69.56 | 92.1 | – | 0.41 | – | > 100 | 14.8 | 3860.25 | 14.6 | 15.8 | 355.78 | 30.35 | > 100
N#Cc1c(-c2c[nH]c3ccccc23)cc(-c2ccc3c(c2)CCCC3)[nH]c1=O | 3210.3 | 0.21 | 82.4 | 88.44 | 82.3 | Active | 0.35 | – | 78.5 | 16.25 | 5100.15 | 16.3 | 23.5 | 505.75 | 32.63 | > 100
COc1ccc(-c2cc(-c3ccc4c(c3)CCCC4)nc(OCC(=O)NN)c2C#N)cc1OC | 3111.94 | 5.84 | 71.3 | 124.68 | 83.2 | – | 5.12 | – | 8.67 | 1.34 | 4924.22 | 10.2 | 13.8 | 78.54 | 25.6 | 3.1
